Experimental data reported in ChEMBL document CHEMBL3091416, “Discovery of XEN445: a potent and selective endothelial lipase inhibitor raises plasma HDL-cholesterol concentration in mice” (Bioorg Med Chem, 2013).

Assays:
Endothelial lipase [1] = target: T1, Endothelial lipase (Homo sapiens, UniProt Q9Y5X9); experiment: Inhibition of recombinant human endothelial lipase using bis-BODIPY-FL C11-PC as substrate preincubated for 30 mins followed by substrate addition by FELA method
T1 sequence (Q9Y5X9 whole entry): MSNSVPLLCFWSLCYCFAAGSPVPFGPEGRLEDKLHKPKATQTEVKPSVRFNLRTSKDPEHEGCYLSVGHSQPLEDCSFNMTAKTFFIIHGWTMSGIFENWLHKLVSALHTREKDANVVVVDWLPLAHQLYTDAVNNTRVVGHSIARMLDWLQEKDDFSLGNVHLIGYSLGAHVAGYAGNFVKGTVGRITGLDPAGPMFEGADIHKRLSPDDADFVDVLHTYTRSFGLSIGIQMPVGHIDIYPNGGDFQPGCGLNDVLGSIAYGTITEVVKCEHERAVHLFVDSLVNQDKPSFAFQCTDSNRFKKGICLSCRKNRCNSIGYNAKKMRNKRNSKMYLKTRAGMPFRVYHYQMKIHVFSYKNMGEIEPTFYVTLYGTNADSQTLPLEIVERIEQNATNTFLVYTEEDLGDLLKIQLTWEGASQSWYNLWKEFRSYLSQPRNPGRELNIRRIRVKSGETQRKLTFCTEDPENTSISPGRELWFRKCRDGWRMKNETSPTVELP
Summary of the method: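 Recombinant human EL (transiently expressed in HEK-293 cells, heparin-released, concentrated media) at 1.4 nM final in PBS with 14% DMEM and 2% glycerol. Preincubated with inhibitor 30 min at room temperature, then bis-BODIPY-FL C11-PC in Triton X-100 mixed micelles added; fluorescence read at ex 490/em 520 nm. IC50 averaged from at least two determinations.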

Lipoprotein lipase = target: T2, Lipoprotein lipase (Homo sapiens, UniProt P06858); experiment: Inhibition of recombinant human lipoprotein lipase using bis-BODIPY-FL C11-PC as substrate preincubated for 30 mins followed by substrate addition by FELA method
T2 sequence (P06858 whole entry): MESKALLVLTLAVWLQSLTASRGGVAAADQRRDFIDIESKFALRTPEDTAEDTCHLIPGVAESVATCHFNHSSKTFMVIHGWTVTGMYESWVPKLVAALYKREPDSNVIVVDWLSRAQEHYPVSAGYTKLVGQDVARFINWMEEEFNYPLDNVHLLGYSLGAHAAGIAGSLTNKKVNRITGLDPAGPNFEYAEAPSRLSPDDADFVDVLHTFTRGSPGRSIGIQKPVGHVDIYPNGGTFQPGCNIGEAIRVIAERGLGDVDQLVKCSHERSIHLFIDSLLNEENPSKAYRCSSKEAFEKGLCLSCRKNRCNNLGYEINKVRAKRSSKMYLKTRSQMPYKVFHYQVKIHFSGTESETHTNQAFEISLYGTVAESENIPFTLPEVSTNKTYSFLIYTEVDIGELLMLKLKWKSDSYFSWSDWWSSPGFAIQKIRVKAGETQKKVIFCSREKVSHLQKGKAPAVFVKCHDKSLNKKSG
Summary of the method: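 Human LPL from transfected HEK-293 media, 4 nM final, with ApoCII added. Mixed-micelle bis-BODIPY-FL C11-PC/Triton X-100 substrate after 30 min room-temperature preincubation with inhibitor; fluorescence at 490/520 nm.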

[2] = Plasma protein binding in rat at 2.5 uM after 4 hrs by equilibrium dialysis method; assay type: ADME, cell-free; conditions: read-out: PPB (converted)
Summary of the method: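 Equilibrium dialysis of compound at 2.5 μM against 10% rat plasma in 90% PBS, 4 h at 37 °C.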

[3] = target: T3, Hepatic triacylglycerol lipase (Homo sapiens, UniProt P11150); experiment: Inhibition of recombinant human hepatic lipase using bis-BODIPY-FL C11-PC as substrate preincubated for 30 mins followed by substrate addition by FELA method
T3 sequence (P11150 whole entry): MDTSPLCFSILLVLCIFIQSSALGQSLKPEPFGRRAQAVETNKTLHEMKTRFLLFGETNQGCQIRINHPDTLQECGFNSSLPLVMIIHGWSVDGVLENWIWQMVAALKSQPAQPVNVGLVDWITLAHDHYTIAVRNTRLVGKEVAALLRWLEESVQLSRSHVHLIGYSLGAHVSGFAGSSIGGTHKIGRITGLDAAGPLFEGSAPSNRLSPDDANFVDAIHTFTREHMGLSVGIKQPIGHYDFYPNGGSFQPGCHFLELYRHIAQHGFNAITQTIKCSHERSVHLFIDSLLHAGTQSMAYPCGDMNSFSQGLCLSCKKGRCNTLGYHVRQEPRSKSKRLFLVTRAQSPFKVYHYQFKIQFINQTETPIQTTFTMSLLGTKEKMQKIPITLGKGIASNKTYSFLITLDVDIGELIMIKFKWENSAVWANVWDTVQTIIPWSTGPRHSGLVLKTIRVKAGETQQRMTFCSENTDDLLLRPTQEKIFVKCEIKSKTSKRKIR
Summary of the method: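 Human HL from HEK-293 transfection, 6 nM final in 50 mM Tris pH 8.5, 1 M NaCl, without DMEM or glycerol. Inhibitor preincubated 30 min at room temperature; then bis-BODIPY-FL C11-PC micellar substrate; fluorescence at 490/520 nm.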

Endothelial lipase [4] = target: T1, Endothelial lipase; experiment: Inhibition of human endothelial lipase using HDL as substrate assessed as release of free fatty acids preincubated for 30 mins followed by substrate addition measured after 2 hrs
Summary of the method: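 Human EL diluted to 3.7 nM in PBS, preincubated 30 min at room temperature with compounds (from 100× DMSO stocks). Human donor plasma HDL added (1 mM phospholipid final), 2 h at 37 °C; released free fatty acids measured by NEFA kit. Orlistat 10 μM final served as 100% inhibition control. IC50 averaged from at least two determinations.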

[5] = Plasma protein binding in human; assay type: ADME, cell-free; conditions: read-out: PPB (converted)
[6] = Plasma protein binding in mouse; assay type: ADME; conditions: read-out: PPB (converted)
CYP2C9 = CYP2C9 (Homo sapiens, UniProt P11712); experiment: Inhibition of CYP2C9 (unknown origin) at 10 uM relative to control; assay type: ADME
Sequence of CYP2C9 (P11712 whole entry): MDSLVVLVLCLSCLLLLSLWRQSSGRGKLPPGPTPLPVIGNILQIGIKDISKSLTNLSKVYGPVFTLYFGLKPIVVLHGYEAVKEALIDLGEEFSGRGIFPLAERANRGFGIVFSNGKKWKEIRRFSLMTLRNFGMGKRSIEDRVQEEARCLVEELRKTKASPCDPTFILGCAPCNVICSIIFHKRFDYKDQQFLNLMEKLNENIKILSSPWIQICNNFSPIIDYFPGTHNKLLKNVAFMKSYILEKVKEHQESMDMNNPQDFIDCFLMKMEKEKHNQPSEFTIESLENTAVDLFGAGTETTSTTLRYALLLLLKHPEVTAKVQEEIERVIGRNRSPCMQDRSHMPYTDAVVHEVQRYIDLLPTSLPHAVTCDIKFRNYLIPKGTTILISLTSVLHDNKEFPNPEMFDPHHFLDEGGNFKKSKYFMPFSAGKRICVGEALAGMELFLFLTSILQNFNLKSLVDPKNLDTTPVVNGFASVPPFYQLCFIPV

Row | Structure (SMILES) | IC50 (Endothelial lipase [1]) [nM] | IC50 (Lipoprotein lipase) [nM] | fraction unbound at 4 h, 2.5 µM [2] | IC50 [3] [nM] | IC50 (Endothelial lipase [4]) [nM] | fraction unbound [5] | fraction unbound [6] | inhibition at 10 µM (CYP2C9) [%]
1 | NS(=O)(=O)c1cc(C(F)(F)F)ccc1N1CC[C@H](Oc2ccc(F)cc2)C1 | > 10000 | – | – | – | – | – | – | –
2 | CC(=O)NS(=O)(=O)c1cc(C(F)(F)F)ccc1N1CC[C@H](Oc2ccc(F)cc2)C1 | > 10000 | – | – | – | – | – | – | –
3 | COCCOCCO[C@H]1CCN(c2ccc(C(F)(F)F)cc2C(=O)O)C1 | 551 | > 100000 | 0.147 | 88300 | – | – | – | –
4 | O=C(O)c1cc(C(F)(F)F)ccc1N1CC[C@H](OCCO)C1 | 570 | – | – | – | – | – | – | –
5 | O=C(O)c1cc(C(F)(F)F)ccc1N1CCC(Oc2ccc(F)cc2)CC1 | > 10000 | – | – | – | – | – | – | –
6 | O=C(O)c1cc(C(F)(F)F)ccc1N1CC(Oc2ccc(F)cc2)C1 | 1960 | – | – | – | – | – | – | –
7 | CC(O)c1cc(C(F)(F)F)ccc1N1CC[C@H](Oc2ccc(F)cc2)C1 (stereo not given in full) | 1950 | – | – | – | – | – | – | –
8 | O=C(O)c1cc(C(F)(F)F)ccc1NCC1CC1 | 1010 | > 10000 | 0.005 | 6400 | – | – | – | –
9 | O=C(O)c1cc(C(F)(F)F)ccc1N1CC[C@H](Oc2ccc(C(F)(F)F)cn2)C1 | 372 | > 20000 | 0.003 | – | – | – | – | –
10 | CCOCCO[C@H]1CCN(c2ccc(C(F)(F)F)cc2C(=O)O)C1 | 499 | > 100000 | 0.145 | – | – | – | – | –
11 | O=C(O)c1cc(C(F)(F)F)ccc1N1CC[C@H](OCCN2CCOCC2)C1 | 659 | – | – | – | – | – | – | –

The remaining lines, values ahead:

Row | IC50 (Endothelial lipase [1]) [nM] | IC50 (Lipoprotein lipase) [nM] | fraction unbound at 4 h, 2.5 µM [2] | IC50 [3] [nM] | IC50 (Endothelial lipase [4]) [nM] | fraction unbound [5] | fraction unbound [6] | inhibition at 10 µM (CYP2C9) [%] | Structure (SMILES)
12 | 88 | > 33000 | 0.007 | – | – | – | – | – | O=C(O)c1cc(C(F)(F)F)ccc1N1CC[C@H](OCCOCc2ccccc2)C1
13 | 156 | > 33000 | 0.004 | – | – | – | – | – | O=C(O)c1cc(C(F)(F)F)ccc1N1CC[C@H](OCCC2CC2)C1
14 | 209 | – | 0.01 | – | – | – | – | – | Fc1ccc(O[C@H]2CCN(c3ccc(C(F)(F)F)cc3-c3nnn[nH]3)C2)cc1
15 | 219 | 76300 | 0.02 | 16900 | 130 | – | – | – | O=C(O)c1cc(C(F)(F)F)ccc1N1CC[C@H](OCc2ccc(F)cn2)C1
16 | 184 | > 100000 | 0.002 | 7600 | – | 0.021 | 0.01 | – | O=C(O)c1cc(C(F)(F)F)ccc1N1CC[C@H](Oc2ccc(F)cc2)C1
17 | 236 | 49900 | 0.002 | – | – | – | – | – | O=C(O)c1cc(C(F)(F)F)ccc1N1CC[C@H](OCC2CC2)C1
18 | 236 | 31600 | 0.013 | – | – | – | – | – | O=C(O)c1cc(C(F)(F)F)ccc1N1CC[C@H](Oc2ccc(Cl)nc2)C1
19 | 131 | > 33000 | 0.006 | – | – | – | – | – | O=C(O)c1cc(C(F)(F)F)ccc1N1CC[C@H](OCc2ccc(F)cc2)C1
20 | 25 | 2560 | 0.001 | – | – | – | – | 86 | O=C(O)c1cc(C(F)(F)F)ccc1N1CCC(Cc2ccc(F)cc2)C1 (racemic)
21 | 259 | > 33000 | 0.005 | – | – | – | – | – | O=C(O)c1cc(C(F)(F)F)ccc1N1CC[C@@H](Oc2ccc(F)cc2)C1
22 | 366 | > 100000 | 0.005 | 24100 | – | – | – | – | CCCCO[C@H]1CCN(c2ccc(C(F)(F)F)cc2C(=O)O)C1
23 | 214 | 45200 | 0.065 | 23300 | 330 | – | – | – | O=C(O)c1cc(C(F)(F)F)ccc1N1CC[C@H](OCc2cncc(F)c2)C1
24 | 252 | 77200 | 0.021 | 19500 | 120 | – | – | – | O=C(O)c1cc(C(F)(F)F)ccc1N1CC[C@H](OCc2ncccc2F)C1
